The target in one series is T1, Cytochrome P450 2B1 (Rattus norvegicus, UniProt P00176).
T1 sequence (P00176 whole entry): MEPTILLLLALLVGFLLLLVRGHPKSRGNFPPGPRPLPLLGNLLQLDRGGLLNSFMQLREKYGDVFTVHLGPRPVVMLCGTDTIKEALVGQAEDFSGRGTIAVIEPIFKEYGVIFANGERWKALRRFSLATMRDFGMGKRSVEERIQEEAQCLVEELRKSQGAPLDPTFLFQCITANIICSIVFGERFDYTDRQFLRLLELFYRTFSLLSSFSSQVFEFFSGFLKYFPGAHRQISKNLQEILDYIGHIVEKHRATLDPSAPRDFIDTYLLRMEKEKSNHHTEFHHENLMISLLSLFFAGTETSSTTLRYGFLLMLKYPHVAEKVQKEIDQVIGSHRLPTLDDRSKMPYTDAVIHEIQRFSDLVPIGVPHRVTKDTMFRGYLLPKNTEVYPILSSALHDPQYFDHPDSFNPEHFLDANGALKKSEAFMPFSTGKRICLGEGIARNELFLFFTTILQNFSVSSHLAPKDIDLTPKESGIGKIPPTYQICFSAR
Kind of series: Inhibitory potency to aminopyrine N-demethylase activity (P450) in hepatic microsomes from phenobarbitone-induced rats. In kind it is ADME, Liver. As to conditions: read-out: pI50 (converted). In a few lines: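 Microsomes (105000g pellet) from livers of male Wistar rats (100–150 g) given phenobarbitone ip on consecutive days. A 3.0 mL mix in 0.1 M K phosphate, pH 7.4, held aminopyrine 1.61 μmol, NADPH-generating system, semicarbazide and 5.6 mg protein, run 15 min. Formaldehyde was read by Nash/Hantzsch. Inhibitor went in DMSO or 0.07 M HCl, with solvent in controls. I50 came from seven concentrations.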

The nature of series [1]: Partition coefficient (logP). In kind it is physicochemical. To be noted: octanol/water.

As usually defined, the logP is the decadic logarithm of the partition coefficient of the neutral form, usually between octanol and water. Consider `c1ccc(-c2nc3ccccc3[nH]2)nc1`, for which, at Cytochrome P450 2B1, the IC50 is 64.6 µM. In series [1], this molecule gave a logP of 2.38.

As to `c1ccc(CCc2nc3ccccc3[nH]2)cc1`, the IC50 at Cytochrome P450 2B1 was 38.9 µM. The molecule also showed a logP in series [1] of 3.96.

As for `NCc1nc2ccccc2[nH]1`, the logP in series [1] was -0.06.

Consider `CCCCc1nc2ccccc2[nH]1`, for which, in series [1], the logP worked out at 2.93.

`Clc1ccccc1OCc1nc2ccccc2[nH]1`: the IC50 at Cytochrome P450 2B1 was 26.9 µM. Moreover, in series [1], the logP was found to be 3.33.

Consider `Clc1ccc(Cc2nc3ccccc3[nH]2)c(Cl)c1`, for which the IC50 at Cytochrome P450 2B1 was 15.1 µM. The molecule also showed a logP in series [1] of 5.32.

For the molecule `c1ccc(-c2nc3ccccc3[nH]2)cc1`, the IC50 at Cytochrome P450 2B1 was 55 µM. Moreover, the logP in series [1] amounted to 2.87.

Turning to `Brc1cccc(Br)c1OCc1nc2ccccc2[nH]1`, the IC50 at Cytochrome P450 2B1 is 11 µM. In series [1], this molecule yielded a logP of 4.42.

For `Clc1cc2nc[nH]c2cc1Cl`, the IC50 on Cytochrome P450 2B1 was 81.3 µM. In series [1], this molecule came in with a logP of 3.17.

As for `Cc1nc2cc(NC(=O)c3ccccc3)ccc2[nH]1`, in series [1], the logP was 3.19.

In the case of `CC(C)c1nc2ccccc2[nH]1`, the logP in series [1] turned out to be 2.41.

Molecule `O=[N+]([O-])c1ccc2[nH]cnc2c1` had a logP in series [1] of 1.64.

As to `CC(C)(C)c1nc2ccccc2[nH]1`, the logP in series [1] worked out at 2.86.

For the molecule `CCCc1nc2ccccc2[nH]1`, in series [1], the logP came to 2.43.

Consider `Brc1ccc(OCc2nc3ccccc3[nH]2)c(Br)c1`, for which, on Cytochrome P450 2B1, the IC50 was 11 µM. Also, in series [1], the logP was determined as 4.52.

Regarding `c1ccc(OCc2nc3ccccc3[nH]2)cc1`, the IC50 at Cytochrome P450 2B1 is 69.2 µM. Besides, in series [1], the logP was 2.66.

`c1ccc2[nH]cnc2c1` [BENZIMIDAZOLE] yielded a logP in series [1] of 1.38.

As to `Cc1ccc2[nH]cnc2c1`, in series [1], the log partition coefficient (logP) turned out to be 1.89.

On to `Cc1cc(OCc2nc3ccccc3[nH]2)cc(C)c1Cl`, for which, on Cytochrome P450 2B1, the IC50 is 30.2 µM. Also, in series [1], the logP is 4.43.

Consider `Fc1ccc2[nH]cnc2c1`, for which the logP in series [1] was 2.03.

For `c1ccc(CCCCc2nc3ccccc3[nH]2)cc1`, the IC50 on Cytochrome P450 2B1 was 15.1 µM. This molecule registered a logP in series [1] of 4.96.

Consider `Cc1nc2ccccc2[nH]1`, for which, in series [1], the logP amounted to 1.43.

Turning to `Cc1cc(C)cc(OCc2nc3ccccc3[nH]2)c1`, at Cytochrome P450 2B1, the IC50 was 25.7 µM. In addition, in series [1], the logP is 3.5.

In the case of `Cc1nc2c(C)c(C)ccc2[nH]1`, the logP in series [1] was found to be 2.36.

For `CCOc1ccc2[nH]c(C)nc2c1`, the IC50 at Cytochrome P450 2B1 was 56.2 µM. In series [1], this molecule had a logP of 1.93.

On to `Cc1nc2ccc([N+](=O)[O-])cc2[nH]1`, for which the logP in series [1] was determined as 1.69.

Turning to `Cc1cccc(OCc2nc3ccccc3[nH]2)c1`, the IC50 on Cytochrome P450 2B1 is 28.8 µM. The same molecule had a logP in series [1] of 3.14.

On to `Brc1ccc(OCc2nc3ccccc3[nH]2)cc1`, for which, on Cytochrome P450 2B1, the IC50 is 21.9 µM. The logP in series [1] stood at 3.77.

Turning to `c1ccc2c3c(ccc2c1)=NCN=3`, the IC50 at Cytochrome P450 2B1 is 53.7 µM. This molecule also had a logP in series [1] of 2.72.

With `Clc1cccc(OCc2nc3ccccc3[nH]2)c1Cl`, the IC50 at Cytochrome P450 2B1 was 28.2 µM. The same molecule gave a logP in series [1] of 4.26.

As for `c1ccc2c(Cc3nc4ccccc4[nH]3)cccc2c1`, the IC50 at Cytochrome P450 2B1 is 25.1 µM. This molecule also yielded a logP in series [1] of 4.8.

With `c1ccc(OCCc2nc3ccccc3[nH]2)cc1`, the IC50 at Cytochrome P450 2B1 is 25.1 µM. In series [1], this molecule gave a logP of 3.16.

In turn, `Cc1cccc2[nH]cnc12` gave a logP in series [1] of 1.86.

In the case of `CC(=O)Nc1cc(Cl)cc2[nH]c(C)nc12`, the logP in series [1] came out at 1.27.

In turn, `Clc1ccc2[nH]cnc2c1` displayed a logP in series [1] of 2.38.

On to `CCCCCCCc1nc2cc(C)ccc2[nH]1`, for which the IC50 on Cytochrome P450 2B1 is 41.7 µM. The same molecule showed a logP in series [1] of 4.94.

With `c1cncc(-c2nc3ccccc3[nH]2)c1`, the logP in series [1] stood at 1.7.

As for `c1ccc(CCCc2nc3ccccc3[nH]2)cc1`, on Cytochrome P450 2B1, the IC50 was 19.1 µM. In series [1], this molecule had a log partition coefficient (logP) of 4.46.

With `c1ccc2[nH]c(C3CCCCC3)nc2c1`, the IC50 at Cytochrome P450 2B1 was 91.2 µM. Besides, in series [1], the logP was 3.39.

With `Clc1cc(Cl)c2[nH]cnc2c1`, at Cytochrome P450 2B1, the IC50 was 53.7 µM. The same molecule returned a logP in series [1] of 3.26.

Take `O=C(Nc1cc(Cl)cc2nc[nH]c12)c1ccccc1`: on Cytochrome P450 2B1, the IC50 is 26.9 µM. The logP in series [1] was 2.68.

For `O=C(c1ccccc1)c1ccc2[nH]cnc2c1`, the IC50 on Cytochrome P450 2B1 is 20 µM. Also, the logP in series [1] came out at 2.43.

`CCCCCc1nc2cc(NC(C)=O)ccc2[nH]1`: the lipophilicity (logP) in series [1] stood at 2.61.

Molecule `CCc1nc2ccccc2[nH]1` had a logP in series [1] of 1.93.

On to `CCCCc1nc2cc(C)c(C)cc2[nH]1`, for which the IC50 at Cytochrome P450 2B1 is 55 µM. The logP in series [1] is 3.9.

For the molecule `Cc1ccc2nc(C)[nH]c2c1`, in series [1], the logP came out at 1.94.

As to `Brc1ccccc1OCc1nc2ccccc2[nH]1`, the IC50 at Cytochrome P450 2B1 was 12 µM. For the same molecule, in series [1], the logP turned out to be 3.51.

Take `CC(C)Cc1nc2ccccc2[nH]1`: the logP in series [1] was determined as 2.91.

In series [1], `CCc1nc2cc(C)c(C)cc2[nH]1` had a logP of 2.9. The logP values of the last two molecules are within 0.2 log units of each other.

In series [1], `CCCCCCCc1nc2ccccc2[nH]1` yielded a logP of 4.43.

Take `CCCCCCc1nc2ccccc2[nH]1`: at Cytochrome P450 2B1, the IC50 was 32.4 µM. Further, the logP in series [1] came out at 3.93.

Regarding `CCOc1ccc2[nH]cnc2c1`, the IC50 at Cytochrome P450 2B1 was 67.6 µM. This molecule also displayed a logP in series [1] of 1.88.

Molecule `c1ccc2[nH]c(C3CC3)nc2c1` registered a logP in series [1] of 2.02.

Turning to `CCCc1nc2cc(C)c(C)cc2[nH]1`, in series [1], the logP amounted to 3.4.

For the molecule `CCCCCCCCc1nc2ccccc2[nH]1`, the IC50 on Cytochrome P450 2B1 was 28.8 µM. This molecule gave a logP in series [1] of 4.93.

In turn, `CCCCCc1nc2ccccc2[nH]1` had a logP in series [1] of 3.43.

As to `CCCCC(=O)Nc1ccc2nc(C)[nH]c2c1`, the logP in series [1] worked out at 2.11.

On to `CCCCCCCc1nc2cc(C)c(C)cc2[nH]1`, for which the IC50 at Cytochrome P450 2B1 was 44.7 µM. In series [1], this molecule showed a logP of 5.4.

For the molecule `OC(c1ccccc1)c1nc2ccccc2[nH]1` (stereo not given), in series [1], the lipophilicity (logP) came to 1.47.

Take `O=[N+]([O-])c1cc(Cl)cc2[nH]cnc12`: the logP in series [1] was 3.01.

Consider `Cc1nc2cc(Cl)c(Cl)cc2[nH]1`, for which the IC50 at Cytochrome P450 2B1 is 81.3 µM. The molecule also displayed a logP in series [1] of 3.22.

Turning to `Cc1ccc(OCc2nc3ccccc3[nH]2)cc1C`, on Cytochrome P450 2B1, the IC50 was 25.7 µM. In addition, in series [1], the logP stood at 3.4.

For the molecule `c1ccc(Cc2nc3ccccc3[nH]2)cc1` [BENDAZOL], the IC50 at Cytochrome P450 2B1 was 91.2 µM. Besides, the logP in series [1] was determined as 3.46.

In the case of `Cc1nc2cc(Cl)cc(Cl)c2[nH]1`, the IC50 at Cytochrome P450 2B1 is 100 µM. This molecule also displayed a log partition coefficient (logP) in series [1] of 3.31.

As to `c1ccc2c(c1)c1c(c3ccccc32)=NCN=1`, on Cytochrome P450 2B1, the IC50 is 30.2 µM. In series [1], this molecule registered a logP of 4.06.

As to `CCCCCCCCCCCc1nc2ccccc2[nH]1`, the logP in series [1] was 6.43.

Consider `c1ccc2cc(Cc3nc4ccccc4[nH]3)ccc2c1`, for which the IC50 on Cytochrome P450 2B1 is 18.2 µM. For the same molecule, the logP in series [1] worked out at 4.79.

The molecule `CC(=O)Nc1ccc2nc(C)[nH]c2c1` showed a lipophilicity (logP) in series [1] of 0.61.

On to `Clc1cccc(Cc2nc3ccccc3[nH]2)c1`, for which the IC50 at Cytochrome P450 2B1 is 22.9 µM. Besides, the logP in series [1] amounted to 4.44.

In series [1], `Cc1nc2cc(Cl)ccc2[nH]1` yielded a logP of 2.43.

The molecule `CCc1nc2ccc(C)cc2[nH]1` showed a logP in series [1] of 2.44.

Consider `ClCc1nc2ccccc2[nH]1`, for which, in series [1], the logP amounted to 1.15.

On to `CCc1ccc(OCc2nc3ccccc3[nH]2)cc1`, for which the IC50 at Cytochrome P450 2B1 was 67.6 µM. In series [1], this molecule yielded a logP of 3.59.

For `CCCCCCCCCCCCCc1nc2ccccc2[nH]1`, the IC50 at Cytochrome P450 2B1 was 22.9 µM. Also, the logP in series [1] came to 7.43.

With `Cc1ccc(OCc2nc3ccccc3[nH]2)cc1`, the IC50 at Cytochrome P450 2B1 is 44.7 µM. This molecule also showed a logP in series [1] of 3.12.

As for `Cc1cccc(Cc2nc3ccccc3[nH]2)c1C`, at Cytochrome P450 2B1, the IC50 is 53.7 µM. The logP in series [1] worked out at 5.23.

Turning to `Cc1nc2c([N+](=O)[O-])cc(Cl)cc2[nH]1`, on Cytochrome P450 2B1, the IC50 is 100 µM. In series [1], this molecule returned a logP of 3.06.

Regarding `O=[N+]([O-])c1cccc2[nH]cnc12`, in series [1], the logP turned out to be 2.01.

Molecule `Cc1nc2cc(C)c(C)cc2[nH]1` had a logP in series [1] of 2.4.

In series [1], `FC(F)(F)c1nc2ccccc2[nH]1` returned a logP of 2.39.

Consider `Clc1ccc(OCc2nc3ccccc3[nH]2)cc1`, for which the IC50 on Cytochrome P450 2B1 was 25.1 µM. The molecule further had a logP in series [1] of 3.59.

The record behind these values is ChEMBL document CHEMBL1122169, “Inhibition of rat hepatic microsomal aminopyrine N-demethylase activity by benzimidazole derivatives. Quantitative structure-activity relationships” (J Med Chem, 1982).
